What was measured:
iNOS = iNOS (Mus musculus, UniProt P29477); assay: Blocking study of [18F]9 uptake in LPS-treated mice; format: in vivo, C57BL/6N mice
recombinant human iNOS = recombinant human iNOS (Homo sapiens, UniProt P35228); assay: NOS enzyme assay; format: biochemical; conditions: for activity in the iNOS assay: structure-activity discussion
Summary of the method: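 Recombinant iNOS in 50 mM Tris pH 7.4 with 1.0 mM NADPH, 3.8 µM each of FMN, FAD and tetrahydro-L-biopterin, 2.0 mM DTT and 2.0 µM L-arginine. Test compound was diluted in methanol or water. [3H]arginine (0.1 µCi) started the reaction, run 30 min at room temperature. Stopped with yttrium-silicate arginine-binding SPA beads in NaOH; beads settled 2 h, then counted. IC50 from inhibition curves, mean ± S.D., N≥3.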

recombinant human eNOS = recombinant human eNOS (Homo sapiens, UniProt P29474); assay: NOS enzyme assay; format: biochemical; conditions: iNOS vs eNOS
Summary of the method: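 The eNOS buffer also had 20 µg/mL calmodulin and 1 mM CaCl2. [3H]arginine started the reaction, 30 min at room temperature. SPA arginine-binding beads stopped it; counted after 2 h. Mean ± S.D., N≥3.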

[1] = In vivo biodistribution time-course study in control vs. LPS-treated mice; design: species or system C57BL/6 mice; conditions: for Biodistribution Blood / Biodistribution Bone / Biodistribution Brain / Biodistribution Heart / Biodistribution Kidney / Biodistribution Liver / Biodistribution Lung / Biodistribution Muscle: mean ± SD, n = 4
Summary of the method: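 Mature male C57BL/6N mice (6-8 weeks), either given E. coli O127:B8 LPS in PBS (10 mg/kg i.v.) 6 h before tracer or left untreated. HPLC-purified [18F]-labelled test compound (~50 μCi in 10% ethanol/saline) injected i.v. via tail vein. Sacrificed at 5 min, 30 min, 1 h and 2 h. Blood, tissues and organs weighed and gamma-counted against diluted injectate standards, giving %ID/g (mean ± SD).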

Chain of recombinant human iNOS (P35228 whole entry): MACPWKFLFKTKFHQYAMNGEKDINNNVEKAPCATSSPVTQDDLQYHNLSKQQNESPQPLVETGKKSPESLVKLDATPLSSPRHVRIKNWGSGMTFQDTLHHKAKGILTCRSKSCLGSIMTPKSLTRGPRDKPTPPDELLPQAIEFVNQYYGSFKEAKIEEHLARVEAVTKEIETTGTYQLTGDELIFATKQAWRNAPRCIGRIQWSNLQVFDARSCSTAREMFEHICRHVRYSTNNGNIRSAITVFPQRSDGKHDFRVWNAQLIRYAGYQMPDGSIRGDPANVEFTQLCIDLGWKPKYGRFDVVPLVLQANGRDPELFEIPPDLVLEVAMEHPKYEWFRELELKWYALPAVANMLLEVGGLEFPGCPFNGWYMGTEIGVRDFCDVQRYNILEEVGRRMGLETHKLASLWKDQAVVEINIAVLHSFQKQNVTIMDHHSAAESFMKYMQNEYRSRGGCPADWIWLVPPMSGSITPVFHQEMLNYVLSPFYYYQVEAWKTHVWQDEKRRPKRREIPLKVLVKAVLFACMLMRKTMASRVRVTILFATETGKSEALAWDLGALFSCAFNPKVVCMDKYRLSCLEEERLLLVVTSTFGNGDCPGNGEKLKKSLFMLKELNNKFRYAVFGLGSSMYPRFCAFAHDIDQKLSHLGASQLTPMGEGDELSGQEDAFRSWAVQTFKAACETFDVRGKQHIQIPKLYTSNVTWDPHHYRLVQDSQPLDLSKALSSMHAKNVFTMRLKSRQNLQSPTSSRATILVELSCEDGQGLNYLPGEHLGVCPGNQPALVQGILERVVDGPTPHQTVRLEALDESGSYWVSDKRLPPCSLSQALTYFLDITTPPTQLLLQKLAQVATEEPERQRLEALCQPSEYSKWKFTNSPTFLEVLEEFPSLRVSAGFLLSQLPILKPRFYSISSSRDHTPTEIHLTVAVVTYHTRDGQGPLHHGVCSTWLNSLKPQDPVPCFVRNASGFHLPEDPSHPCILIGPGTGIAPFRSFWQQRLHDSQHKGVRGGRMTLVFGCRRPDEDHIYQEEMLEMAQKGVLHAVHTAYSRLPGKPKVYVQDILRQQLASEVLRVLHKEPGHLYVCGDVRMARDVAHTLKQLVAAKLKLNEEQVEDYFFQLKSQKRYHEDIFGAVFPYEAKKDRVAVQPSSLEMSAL

Cc1ccnc(N)c1 [Compound 1, 2-amino-4-methylpyridine]
blocking of the increased [18F]9 uptake in the LPS-treated mice (iNOS; blocking agent 10 mg/kg, i.v., data not shown): failed to block

Nc1ccccn1 [Compound 2-AP, 2-aminopyridine, reference compound]
IC50 (recombinant human iNOS): 108 nM

COC(C)Cc1cc(C)cc(N)n1 (centres unmarked) [Compound 13, 6-(2-Methoxypropyl)-4-methylpyridin-2-amine]
activity in the iNOS assay (recombinant human iNOS): inactive

Cc1cc(N)nc(CC(C)OCCF)c1 (centres unmarked) [Compound 15, 6-(2-(2-Fluoroethoxy)propyl)-4-methylpyridin-2-amine]
activity in the iNOS assay (recombinant human iNOS): inactive

Cc1cc(N)nc(CCCF)c1 [Compound 18, 6-(3-Fluoropropyl)-4-methylpyridin-2-amine]
selectivity against eNOS (recombinant human eNOS): approximately 30 fold

COCCC(C)Cc1cc(C)cc(N)n1 (centres unmarked) [Compound 27, 6-(4-methoxy-2-methylbutyl)-4-methylpyridin-2-amine]
activity in the iNOS assay (recombinant human iNOS): inactive

CSCCC(C)Cc1cc(C)cc(N)n1 (centres unmarked) [Compound 33, 4-Methyl-6-(2-methyl-4-(methylthio)butyl)pyridin-2-amine]
activity in the iNOS assay (recombinant human iNOS): inactive

CC(=N)NCc1cccc(CN)c1 [Compound 1400W, N-(3-(aminomethyl)benzyl)acetamidine]
tracer ([18F]9) uptake in the lungs and blood of the LPS-treated mice blocked (iNOS; mouse, in vivo): 32%

Cc1cc(N)nc(CC(C)[18F])c1 (centres unmarked) [[^18F]9, [^18F]6-(2-Fluoropropyl)-4-methylpyridin-2-amine]
Biodistribution Blood ([1]; 5 min, Control mice): 2.37±0.18 %ID/g | Biodistribution Blood ([1]; 5 min, LPS-treated mice): 3.69±0.38 %ID/g | Biodistribution Blood ([1]; 30 min, Control mice): 1.22±0.16 %ID/g | Biodistribution Blood ([1]; 30 min, LPS-treated mice): 2.09±0.35 %ID/g | Biodistribution Blood ([1]; 1 h, Control mice): 0.31±0.04 %ID/g | Biodistribution Blood ([1]; 1 h, LPS-treated mice): 0.86±0.09 %ID/g | Biodistribution Blood ([1]; 2 h, Control mice): 0.27±0.22 %ID/g | Biodistribution Blood ([1]; 2 h, LPS-treated mice): 0.23±0.05 %ID/g | Biodistribution Bone ([1]; 5 min, Control mice): 1.52±0.36 %ID/g | Biodistribution Bone ([1]; 5 min, LPS-treated mice): 1.59±0.15 %ID/g | Biodistribution Bone ([1]; 30 min, Control mice): 2.26±0.55 %ID/g | Biodistribution Bone ([1]; 30 min, LPS-treated mice): 3.70±1.20 %ID/g | Biodistribution Bone ([1]; 1 h, Control mice): 2.57±0.64 %ID/g | Biodistribution Bone ([1]; 1 h, LPS-treated mice): 4.30±0.90 %ID/g | Biodistribution Bone ([1]; 2 h, Control mice): 5.59±4.20 %ID/g | Biodistribution Bone ([1]; 2 h, LPS-treated mice): 3.77±1.41 %ID/g | Biodistribution Brain ([1]; 5 min, Control mice): 1.60±0.17 %ID/g | Biodistribution Brain ([1]; 5 min, LPS-treated mice): 1.81±0.09 %ID/g | Biodistribution Brain ([1]; 30 min, Control mice): 0.28±0.02 %ID/g | Biodistribution Brain ([1]; 30 min, LPS-treated mice): 0.52±0.15 %ID/g | Biodistribution Brain ([1]; 1 h, Control mice): 0.11±0.02 %ID/g | Biodistribution Brain ([1]; 1 h, LPS-treated mice): 0.19±0.03 %ID/g | Biodistribution Brain ([1]; 2 h, Control mice): 0.07±0.03 %ID/g | Biodistribution Brain ([1]; 2 h, LPS-treated mice): 0.07±0.03 %ID/g | Biodistribution Heart ([1]; 5 min, Control mice): 1.50±0.12 %ID/g | Biodistribution Heart ([1]; 5 min, LPS-treated mice): 2.03±0.06 %ID/g | Biodistribution Heart ([1]; 30 min, Control mice): 0.60±0.05 %ID/g | Biodistribution Heart ([1]; 30 min, LPS-treated mice): 1.02±0.16 %ID/g | Biodistribution Heart ([1]; 1 h, Control mice): 0.19±0.02 %ID/g | Biodistribution Heart ([1]; 1 h, LPS-treated mice): 0.41±0.10 %ID/g | Biodistribution Heart ([1]; 2 h, Control mice): 0.08±0.02 %ID/g | Biodistribution Heart ([1]; 2 h, LPS-treated mice): 0.12±0.04 %ID/g | Biodistribution Kidney ([1]; 5 min, Control mice): 20.6±2.4 %ID/g | Biodistribution Kidney ([1]; 5 min, LPS-treated mice): 26.7±4.1 %ID/g | Biodistribution Kidney ([1]; 30 min, Control mice): 7.30±0.66 %ID/g | Biodistribution Kidney ([1]; 30 min, LPS-treated mice): 10.9±2.8 %ID/g | Biodistribution Kidney ([1]; 1 h, Control mice): 2.20±0.25 %ID/g | Biodistribution Kidney ([1]; 1 h, LPS-treated mice): 3.95±0.53 %ID/g | Biodistribution Kidney ([1]; 2 h, Control mice): 0.80±0.27 %ID/g | Biodistribution Kidney ([1]; 2 h, LPS-treated mice): 0.91±0.63 %ID/g | Biodistribution Liver ([1]; 5 min, Control mice): 33.2±3.3 %ID/g | Biodistribution Liver ([1]; 5 min, LPS-treated mice): 24.6±3.1 %ID/g | Biodistribution Liver ([1]; 30 min, Control mice): 10.7±0.3 %ID/g | Biodistribution Liver ([1]; 30 min, LPS-treated mice): 7.06±0.28 %ID/g | Biodistribution Liver ([1]; 1 h, Control mice): 2.59±0.49 %ID/g | Biodistribution Liver ([1]; 1 h, LPS-treated mice): 2.63±0.52 %ID/g | Biodistribution Liver ([1]; 2 h, Control mice): 0.74±0.23 %ID/g | Biodistribution Liver ([1]; 2 h, LPS-treated mice): 0.42±0.15 %ID/g | Biodistribution Lung ([1]; 5 min, Control mice): 3.33±0.28 %ID/g | Biodistribution Lung ([1]; 5 min, LPS-treated mice): 4.32±0.32 %ID/g | Biodistribution Lung ([1]; 30 min, Control mice): 1.14±0.13 %ID/g | Biodistribution Lung ([1]; 30 min, LPS-treated mice): 1.84±0.27 %ID/g | Biodistribution Lung ([1]; 1 h, Control mice): 0.31±0.06 %ID/g | Biodistribution Lung ([1]; 1 h, LPS-treated mice): 0.73±0.17 %ID/g | Biodistribution Lung ([1]; 2 h, Control mice): 0.15±0.03 %ID/g | Biodistribution Lung ([1]; 2 h, LPS-treated mice): 0.18±0.09 %ID/g | Biodistribution Muscle ([1]; 5 min, Control mice): 1.25±0.06 %ID/g | Biodistribution Muscle ([1]; 5 min, LPS-treated mice): 1.64±0.09 %ID/g | Biodistribution Muscle ([1]; 30 min, Control mice): 0.71±0.31 %ID/g | Biodistribution Muscle ([1]; 30 min, LPS-treated mice): 1.06±0.40 %ID/g | Biodistribution Muscle ([1]; 1 h, Control mice): 0.27±0.18 %ID/g | Biodistribution Muscle ([1]; 1 h, LPS-treated mice): 0.78±0.47 %ID/g | Biodistribution Muscle ([1]; 2 h, Control mice): 0.34±0.27 %ID/g | Biodistribution Muscle ([1]; 2 h, LPS-treated mice): 0.23±0.13 %ID/g | increase in injected dose/gram (ID/g) in the lungs, LPS-treated vs control mice ([1]; 5 min): 30% | increase in injected dose/gram (ID/g) in the lungs, LPS-treated vs control mice ([1]; 30 min): 60%
